Measured values reported in ChEMBL document CHEMBL2331251, “Synthesis and biological evaluation of nucleoside analogues than contain silatrane on the basis of the structure of acyclovir (ACV) as novel inhibitors of hepatitis B virus (HBV)” (Bioorg Med Chem Lett, 2013).
Calls of active or inactive are those of the source. The rule behind the calls is not given here.

Experiments:
[1] = Cytotoxicity against human HepG2.2.15 cells assessed as reduction in number of viable cells after 3 days by MTT assay; format: cell-based, HepG2 2.2.15
Summary of the method: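 Confluent HepG2.2.15 cultures were exposed to test compounds for 3 days, with six cultures for each of two dilutions. MTT (5 g/l) was added 4 h before the end, cells were dissolved in DMSO, and OD was read at 570 nm. CC50 (50% reduction in viable cells or OD) was calculated by the Berkson logit method. Mean ± SD of three independent experiments.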

[2] = test system: Hepatitis B virus; assay: Antiviral activity against Hepatitis B virus transfected in human HepG2.2.15 cells assessed as inhibition of HBeAg secretion after 6 days by ELISA; format: functional, organism-based; details: HepG2 2.2.15, 144 h
Summary of the method: (§1)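 HepG2.2.15 cells in DMEM with 10% FBS at 37 °C, 5% CO2, seeded at about 5 × 10⁵/well. After 24 h, compound was added at a range of concentrations, and media were replaced every 2 days for 6 days. Media were spun at 5000 rpm for 10 min, and secreted HBsAg and HBeAg were measured by ELISA. IC50 is the mean ± SD of three independent experiments.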

[3] = test system: Hepatitis B virus; assay: Antiviral activity against Hepatitis B virus transfected in human HepG2.2.15 cells assessed as inhibition of HBsAg secretion after 6 days by ELISA; format: functional, organism-based; details: HepG2 2.2.15, 144 h; summary of the method: as §1
[4] = test system: Mus musculus; assay: Immunoregulatory activity in Hepatitis B virus infected transgenic mouse assessed as increase in CD4+/CD8+ population in peripheral blood at 100 mg/kg qd for 1 month by flow cytometry (reference value: 0.9 +/-0.2%); format: functional
[5] = test system: Mus musculus; assay: Immunoregulatory activity in Hepatitis B virus infected transgenic mouse assessed as increase in CD8+ population in peripheral blood at 100 mg/kg qd for 1 month by flow cytometry (reference value: 14.1 +/-1.4%); format: functional
[6] = test system: Mus musculus; assay: Immunoregulatory activity in Hepatitis B virus infected transgenic mouse assessed as increase in CD4+ population in peripheral blood at 100 mg/kg qd for 1 month by flow cytometry (reference value: 13.6 +/-2.7%); format: functional
[7] = test system: Mus musculus; assay: Immunoregulatory activity in Hepatitis B virus infected transgenic mouse assessed as increase in CD3+ population in peripheral blood at 100 mg/kg qd for 1 month by flow cytometry (reference value: 30.1 +/-2.9%); format: functional
[8] = test system: Mus musculus; assay: Immunoregulatory activity in Hepatitis B virus infected transgenic mouse assessed as increase in cytokine IL-2 level in serum at 100 mg/kg qd for 1 month by ELISA; format: functional, organism-based; set-up: dose 100 mg/kg
Summary of the method: (§2)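 Serum IFN-γ and IL-2 were measured by ELISA in HBV transgenic mice (10 per group) after 100 mg/kg once daily for one month in 0.1% DMSO, with sera collected at day 30. Mean ± SD of 10 mice.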

[9] = test system: Mus musculus; assay: Immunoregulatory activity in Hepatitis B virus infected transgenic mouse assessed as increase in cytokine IFN gamma level in serum at 100 mg/kg qd for 1 month by ELISA; format: functional, organism-based; set-up: dose 100 mg/kg; summary of the method: as §2
[10] = test system: Hepatitis B virus; assay: Antiviral activity against Hepatitis B virus infected in transgenic mouse assessed as decrease in serum HBeAg level at 100 mg/kg qd for 1 month by ELISA; format: functional, organism-based; set-up: dose 100 mg/kg
Summary of the method: (§3)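 HBV transgenic mice (C57BL/6 background, 3.2 Kb HBV DNA, backcrossed to C57BL/6J), 8 weeks old, equal numbers of each sex, matched for serum HBsAg. Ten per group. Dosed 100 mg/kg once daily for one month in 0.1% DMSO. Groups included saline and 0.1% DMSO. Sera were taken at day 30, and HBsAg and HBeAg were measured by ELISA kit. Mean ± SD of 10 mice.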

[11] = test system: Hepatitis B virus; assay: Antiviral activity against Hepatitis B virus infected in transgenic mouse assessed as decrease in serum HBsAg level at 100 mg/kg qd for 1 month by ELISA; format: functional, organism-based; set-up: dose 100 mg/kg; summary of the method: as §3
[12] = test system: Mus musculus; assay: Immunoregulatory activity in Hepatitis B virus infected transgenic mouse assessed as increase in cytokine IL-2 mRNA level in liver at 100 mg/kg qd for 1 month by qPCR analysis; format: functional, organism-based; set-up: dose 100 mg/kg
Summary of the method: (§4)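 Liver IFN-γ and IL-2 mRNA were measured by qPCR with mouse-specific primers, normalized to GAPDH, 40 cycles, in duplicate. HBV transgenic mice (10 per group) had been dosed at 100 mg/kg once daily for one month in 0.1% DMSO, and livers were taken at day 30. Mean ± SD of 10 mice.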

[13] = test system: Mus musculus; assay: Immunoregulatory activity in Hepatitis B virus infected transgenic mouse assessed as increase in cytokine IFN gamma mRNA level in liver at 100 mg/kg qd for 1 month by qPCR analysis; format: functional, organism-based; set-up: dose 100 mg/kg; summary of the method: as §4
[14] = test system: Hepatitis B virus; assay: Antiviral activity against Hepatitis B virus infected in transgenic mouse assessed as decrease in viral DNA level in liver at 100 mg/kg qd for 1 month by qPCR analysis; format: functional, organism-based; set-up: dose 100 mg/kg
Summary of the method: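 HBV transgenic mice, 8 weeks old, sex- and HBsAg-matched, 10 per group. Given 100 mg/kg daily for one month, solubilized with 0.1% DMSO. Livers were harvested after 30 days. HBV DNA was extracted and quantified by qPCR with a commercial HBV DNA kit, 40 cycles, normalized to GAPDH, run in duplicate. Mean ± SD of 10 mice.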

## CC1CN2CC(C)O[Si](CCCNC(=O)CCCC(=O)OCCOCn3cnc4c(=O)[nH]c(N)nc43)(OC[C@@H]2C)O1 (stereo partly specified)
[1]
  CC50 at 72 h: 732 µM
[2]
  IC50: 486 µM
[3]
  IC50: 141 µM

## Nc1nc2c(ncn2COCCOC(=O)CCCC(=O)NCCC[Si]23OCCN(CCO2)CCO3)c(=O)[nH]1
[1]
  CC50 at 72 h: 570 µM
[2]
  IC50: 160 µM
[3]
  IC50: 90.4 µM

## CC1CN2CC(C)O[Si](CCCNC(=O)CCC(=O)OCCOCn3cnc4c(=O)[nH]c(N)nc43)(O1)O[C@@H](C)C2 (stereo partly specified)
[4]
  Activity: 1.6%
[5]
  Activity: 20.6%
[6]
  Activity: 33%
[7]
  Activity: 48.3%
[8]
  Activity: Active
[9]
  Activity: Active
[10]
  inhibition: Active
[11]
  inhibition: Active
[12]
  Activity: Active
[13]
  Activity: Active
[14]
  inhibition: Active
[1]
  CC50 at 72 h: 467 µM
[2]
  IC50: 89.8 µM
[3]
  IC50: 34.5 µM

## Nc1nc2c(ncn2COCCOC(=O)CCC(=O)NCCC[Si]23OCCN(CCO2)CCO3)c(=O)[nH]1
[1]
  CC50 at 72 h: 485 µM
[2]
  IC50: 125 µM
[3]
  IC50: 79.7 µM

## Nc1nc2c(ncn2COCCO)c(=O)[nH]1 [ACYCLOVIR]
[4]
  Activity: 1.2%
[5]
  Activity: 15.1%
[6]
  Activity: 18.7%
[7]
  Activity: 31.2%
[8]
  Activity: Active
[9]
  Activity: Active
[12]
  Activity: Active
[13]
  Activity: Active
[1]
  CC50 at 72 h: 630 µM
[2]
  IC50: > 1000 µM
[3]
  IC50: > 1000 µM

## Nc1ccn([C@@H]2CS[C@H](CO)O2)c(=O)n1 [LAMIVUDINE]
[4]
  Activity: 1.2%
[5]
  Activity: 16.7%
[6]
  Activity: 19.3%
[7]
  Activity: 34.1%
[8]
  Activity: Active
[9]
  Activity: Active
[12]
  Activity: Active
[13]
  Activity: Active
[14]
  inhibition: Active
[1]
  CC50 at 72 h: > 1000 µM
[2]
  IC50: > 1000 µM
[3]
  IC50: 406 µM
